Assay results: ChEMBL document CHEMBL5620424, “Design, synthesis and evaluation of novel 2-phenyl-3-(1H-pyrazol-4-yl)pyridine positive allosteric modulators for the M4 mAChR” (Eur J Med Chem, 2023)
Calls of active or inactive are those of the source. No cut-off for these calls is given here.

Assays:
[1] = Drug concentration in brain of naive C57BL/6J mouse at 10 mg/kg, ip measured after 20 to 30 mins; type: ADME, organism-based; settings: in vivo, time 20-30 min, read-out: Ct
In short: (§1)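 Male C57Bl/6J mice, naïve, 10–12 weeks old, dosed i.p. at 10 mg/kg in 10% DMSO, 1.1% Tween 80, 21.8 mM Tris. Blood by cardiac puncture under anaesthesia at 20 or 90 min (n = 2–3 per time point). Brain concentration corrected for compound in brain vasculature. Mean nM ± SEM reported; Kp = Cbrain/Cplasma, reported as a range.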

[2] = biological target: T1, Muscarinic acetylcholine receptor M4 (Homo sapiens) (UniProt P08173); test: […] human M4 mAChR expressed in Flp-In-CHO cells co-expressing CAMYEL biosensor assessed as change in baseline response at 10 uM incubated for 5 mins by BRET assay relative to control; type: cell-based
T1 sequence (whole entry): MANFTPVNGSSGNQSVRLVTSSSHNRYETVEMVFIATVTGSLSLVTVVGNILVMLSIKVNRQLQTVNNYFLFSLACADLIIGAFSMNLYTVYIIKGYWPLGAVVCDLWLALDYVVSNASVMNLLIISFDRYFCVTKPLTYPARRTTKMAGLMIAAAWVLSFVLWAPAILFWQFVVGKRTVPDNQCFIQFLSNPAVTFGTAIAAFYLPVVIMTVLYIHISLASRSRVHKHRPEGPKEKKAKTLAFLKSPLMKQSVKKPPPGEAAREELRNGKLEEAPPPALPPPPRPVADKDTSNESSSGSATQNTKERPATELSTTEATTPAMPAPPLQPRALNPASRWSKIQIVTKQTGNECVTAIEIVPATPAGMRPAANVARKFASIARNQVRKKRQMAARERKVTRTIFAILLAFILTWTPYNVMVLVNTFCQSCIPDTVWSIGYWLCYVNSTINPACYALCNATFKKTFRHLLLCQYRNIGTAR
In short: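 FlpInCHO cells stably expressing human M4 mAChR, transiently transfected with CAMYEL cAMP BRET biosensor (60 ng/well, PEI), assayed 48 h later in HBSS pH 7.4. Full ACh concentration-response curve alone or with modulator at 1 or 10 μM, co-added with coelenterazine h (5 μM), 5 min, 37 °C. Three-parameter logistic fit; ACh curve values subtracted from ACh+modulator values. Δbaseline and ΔEmax given as % of maximal ACh response without modulator. 4 experiments in duplicate, SEM pooled.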

[3] = biological target: T1, Muscarinic acetylcholine receptor M4 (Homo sapiens); test: Displacement of 3[H]-NMS from human M4 mAChR expressed in Flp-In-CHO cells assessed as binding co-operativity (log alpha) incubated for 6 hrs in presence of ACh by microbeta2 plate reader assay; type: cell-based; settings: filed as positive allosteric modulator
In short: (§2)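 Intact FlpInCHO-hM4 cells, 20,000/well grown overnight, in HBSS pH 7.4 with [3H]-NMS 0.5 nM, ACh (0.01 μM–10 mM) and modulator (0.1–10 μM), shaken 6 h at room temperature. Washed with ice-cold 0.9% NaCl, then scintillation counting. Nonspecific binding defined with 10 μM atropine. pKB and log α(ACh) from global fit to allosteric ternary complex model, with log α′(NMS) fixed at –3 under strong negative cooperativity. 4–5 experiments in duplicate.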

[4] = biological target: T2, Muscarinic acetylcholine receptor M2 (Homo sapiens) (UniProt P08172); test: Positive allosteric modulation at human M2 mAChR expressed in Flp-In-CHO cells at 10 uM incubated for 5 mins by […]; type: cell-based
T2 sequence (whole entry): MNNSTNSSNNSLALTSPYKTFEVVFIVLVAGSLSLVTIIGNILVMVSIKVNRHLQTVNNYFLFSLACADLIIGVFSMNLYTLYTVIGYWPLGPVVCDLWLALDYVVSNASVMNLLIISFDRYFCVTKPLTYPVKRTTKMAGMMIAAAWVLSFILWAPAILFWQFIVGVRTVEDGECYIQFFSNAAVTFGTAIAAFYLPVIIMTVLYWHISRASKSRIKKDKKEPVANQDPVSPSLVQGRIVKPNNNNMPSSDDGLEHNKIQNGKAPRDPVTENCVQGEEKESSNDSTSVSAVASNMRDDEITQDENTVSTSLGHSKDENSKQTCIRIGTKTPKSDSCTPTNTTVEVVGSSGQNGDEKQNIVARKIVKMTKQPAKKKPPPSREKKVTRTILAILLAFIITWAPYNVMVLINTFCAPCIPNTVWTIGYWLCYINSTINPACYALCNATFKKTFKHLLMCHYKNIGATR
In short: (§3)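 FlpInCHO cells stably expressing human M1–M5 mAChRs, serum-deprived in HBSS 4 h at 37 °C, then ACh (10 nM–10 μM) with or without modulator at 10 μM for 5 min at 37 °C. Cells lysed and frozen overnight. pERK1/2 measured by AlphaScreen SureFire Ultra, as % of response to 10% FBS.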

[5] = Ratio of drug concentration in brain to plasma of naive C57BL/6J mouse at 10 mg/kg, ip; type: ADME, organism-based; settings: read-out: BPR; in short: as §1
[6] = biological target: Muscarinic acetylcholine receptor M3 (Homo sapiens) (UniProt P20309); test: Positive allosteric modulation at human M3 mAChR expressed in Flp-In-CHO cells at 10 uM incubated for 5 mins by […]; type: cell-based; in short: as §3
Sequence of Muscarinic acetylcholine receptor M3 (Homo sapiens) (P20309 whole entry, looked up): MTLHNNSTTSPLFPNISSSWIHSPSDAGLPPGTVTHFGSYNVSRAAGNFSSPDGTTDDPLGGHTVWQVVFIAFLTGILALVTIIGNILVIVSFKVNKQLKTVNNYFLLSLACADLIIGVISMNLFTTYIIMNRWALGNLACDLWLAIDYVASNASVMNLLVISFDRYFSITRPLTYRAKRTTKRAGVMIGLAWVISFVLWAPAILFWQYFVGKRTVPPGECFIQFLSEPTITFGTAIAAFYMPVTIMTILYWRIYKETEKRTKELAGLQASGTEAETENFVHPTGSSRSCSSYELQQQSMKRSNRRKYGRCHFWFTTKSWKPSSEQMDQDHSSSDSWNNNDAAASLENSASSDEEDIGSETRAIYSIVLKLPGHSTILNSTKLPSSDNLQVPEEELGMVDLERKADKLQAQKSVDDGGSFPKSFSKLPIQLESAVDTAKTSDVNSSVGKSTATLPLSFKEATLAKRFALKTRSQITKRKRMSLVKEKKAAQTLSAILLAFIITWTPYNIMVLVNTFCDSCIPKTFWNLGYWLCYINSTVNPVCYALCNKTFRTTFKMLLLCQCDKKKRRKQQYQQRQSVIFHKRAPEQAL

[7] = biological target: T1, Muscarinic acetylcholine receptor M4 (Homo sapiens); test: Positive allosteric modulation at Rluc-tagged human M4 mAChR expressed in Flp-In-CHO cells co-expressing eYFP-tagged beta-arrestin 2 assessed as ACh-mediated beta-arrestin 2 recruitment co-operativity (log alpha beta) incubated for 5 mins by luminometry; type: cell-based; settings: filed as positive allosteric modulator
In short: (§4)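 FlpInCHO cells co-transfected with human M4-Rluc8 (20 ng/well) and β-arrestin-2-eYFP (80 ng/well) using PEI, assayed after 48 h. Coelenterazine h (5 μM) preincubated 5 min, then ACh plus modulator ranges for 5 min at 37 °C; BRET at 475/535 nm. Fit to simplified operational model with slope 1 and KB fixed from binding. 4–5 experiments in duplicate.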

[8] = biological target: T1, Muscarinic acetylcholine receptor M4 (Homo sapiens); test: Positive allosteric modulation at Rluc-tagged human M4 mAChR expressed in Flp-In-CHO cells co-expressing eYFP-tagged beta-arrestin 2 assessed as efficacy of ACh-mediated beta-arrestin 2 recruitment (log tau B) incubated for 5 mins by luminometry; type: cell-based; settings: filed as positive allosteric modulator; in short: as §4
[9] = Drug concentration in brain of naive C57BL/6J mouse at 10 mg/kg, ip measured after 90 mins; type: ADME, organism-based; settings: read-out: Ct; in short: as §1
[10] = biological target: T1, Muscarinic acetylcholine receptor M4 (Homo sapiens); test: Displacement of 3[H]-NMS from human M4 mAChR expressed in Flp-In-CHO cells assessed as binding constant incubated for 6 hrs by microbeta2 plate reader assay; type: cell-based; settings: filed as positive allosteric modulator; in short: as §2
[11] = filed as positive allosteric modulator

| concentration [1] | Activity [2, 11] | log(activity) [3] | Activity [4] | Kp [5] | Activity [6] | log(activity) [7] | log(activity) [8] | concentration at 1.5 h [9] | pKb [10] | Activity [4, 11] | Activity [2] | Structure (SMILES) |
| --- | --- | --- | --- | --- | --- | --- | --- | --- | --- | --- | --- | --- |
| 2140 nM | 51.4% | 2.04 | inactive | 1.6 | inactive | 1.55 | 0.31 | 255 nM | 4.53 |  |  | Cc1ccc(-c2cnn(CC3CCCC3)c2)c(-c2ccc(F)c(F)c2)n1 |
| 481 nM | 103% | 2.12 |  | 0.1 | inactive | 1.94 | 0.99 | 9 nM | 6.22 | Active |  | Cc1ccc(-c2cnn(CC3CCCC3)c2)c(-c2ccc3c(c2)C(=O)N(C)C3)n1 |
| 982 nM |  | 1.87 | inactive | 0.3 | inactive | 1.18 | 0.39 | 373 nM | 4.75 |  | 8.48% | Cc1ccc(-c2cnn(CC3CCCC3)c2)c(-c2ccc(N)c([N+](=O)[O-])c2)n1 |
